Residues, ends and D or L forms follow the SMILES beside them.
Experiments:
[1] = Inhibition of HSP90
[2] = Growth inhibition of human PL45 cells at 5 uM after 24 hrs by [3H]thymidine uptake assay; type: functional; conditions: read-out: GI
HCT-116 = assay: Growth inhibition of human HCT116 cells at 5 uM after 24 hrs by [3H]thymidine uptake assay; type: functional; conditions: read-out: GI
[3] = Potency index, ratio of novobiocin IC50 to compound IC50 for HSP90 HSP90
[4] = Growth inhibition of Pancreatic cancer cells; type: functional, cell-based; conditions: Cancer cell lines
[5] = Cytotoxicity against human K2 O/E cells over expressing tetracycline inducible IP6K2 protein assessed as cell survival; type: functional
In short: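 Stable tetracycline-inducible Myc-IP6K2 HEK293 line. IP6K2 overexpression induced with 1 μg/mL tetracycline for 24 h; wild-type control cells got vehicle alone. Cells then exposed to 25 nM drug or DMSO (no drug) for 48 h. Viability read by CCK-8 assay and expressed relative to control set at 100%.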

| Compound | EC50 [1] [nM] | inhibition of growth at 5 µM [2] [%] | inhibition of growth at 5 µM (HCT-116) [%] | Ratio IC50 [3] | IC50 [4] [nM] | Survival [5] [%] |
| --- | --- | --- | --- | --- | --- | --- |
| CO[C@@H]1[C@@H](OC(N)=O)[C@@H](O)[C@H](Oc2ccc3c(O)c(NC(=O)c4ccc(O)c(CC=C(C)C)c4)c(=O)oc3c2C)OC1(C)C [NOVOBIOCIN] | 100000 | – | – | – | – | – |
| CC(C)C[C@@H]1NC(=O)[C@H](Cc2ccccc2)NC(=O)[C@H](CC(C)C)NC(=O)[C@H](C(C)C)NC(=O)[C@H](CC(C)C)NC1=O (cyclo(FLLVL)) | – | 25 | 33 | – | – | – |
| CC(C)C[C@@H]1NC(=O)[C@H](Cc2ccccc2)NC(=O)[C@H](CC(C)C)NC(=O)[C@@H](C(C)C)NC(=O)[C@H](CC(C)C)NC(=O)[C@H](CC(C)C)NC(=O)[C@H](Cc2ccccc2)NC(=O)[C@H](CC(C)C)NC(=O)[C@@H](C(C)C)NC(=O)[C@H](CC(C)C)NC1=O | – | 30 | 0 | – | – | – |
| CC(C)C[C@@H]1NC(=O)[C@H](Cc2ccccc2)NC(=O)[C@@H](CC(C)C)NC(=O)[C@@H](C(C)C)NC(=O)[C@H](CC(C)C)NC(=O)[C@H](CC(C)C)NC(=O)[C@@H](Cc2ccccc2)NC(=O)[C@@H](CC(C)C)NC(=O)[C@@H](C(C)C)NC(=O)[C@H](CC(C)C)NC1=O | – | 7 | 0 | – | – | – |
| CC(C)C[C@@H]1NC(=O)[C@H](C(C)C)NC(=O)[C@@H](CC(C)C)NC(=O)[C@@H](CC(C)C)NC(=O)[C@H](Cc2ccccc2)NC(=O)[C@H](CC(C)C)NC(=O)[C@H](C(C)C)NC(=O)[C@@H](CC(C)C)NC(=O)[C@@H](CC(C)C)NC(=O)[C@H](Cc2ccccc2)NC1=O | – | 48 | 0 | – | – | – |
| CC(C)C[C@@H]1NC(=O)[C@H](Cc2ccccc2)NC(=O)[C@@H](CC(C)C)NC(=O)[C@@H](C(C)C)NC(=O)[C@H](CC(C)C)NC(=O)[C@@H](CC(C)C)NC(=O)[C@@H](Cc2ccccc2)NC(=O)[C@@H](CC(C)C)NC(=O)[C@@H](C(C)C)NC(=O)[C@@H](CC(C)C)NC1=O | – | 17 | 0 | – | – | – |
| CC(C)C[C@@H]1NC(=O)[C@H](CC(C)C)NC(=O)[C@@H](Cc2ccccc2)NC(=O)[C@@H](CC(C)C)NC(=O)[C@@H](C(C)C)NC(=O)[C@H](CC(C)C)NC(=O)[C@H](CC(C)C)NC(=O)[C@@H](Cc2ccccc2)NC(=O)[C@@H](CC(C)C)NC(=O)[C@@H](C(C)C)NC1=O | – | 10 | 0 | – | – | – |
| CC(C)C[C@@H]1NC(=O)[C@H](Cc2ccccc2)NC(=O)[C@@H](CC(C)C)NC(=O)[C@@H](C(C)C)NC(=O)[C@H](CC(C)C)NC(=O)[C@@H](CC(C)C)NC(=O)[C@H](Cc2ccccc2)NC(=O)[C@@H](CC(C)C)NC(=O)[C@@H](C(C)C)NC(=O)[C@@H](CC(C)C)NC1=O | – | 4 | 0 | – | – | – |
| CC(C)C[C@@H]1NC(=O)[C@H](Cc2ccccc2)NC(=O)[C@@H](Cc2ccccc2)N(C)C(=O)[C@@H](C(C)C)NC(=O)[C@H](CC(C)C)NC(=O)[C@H](CC(C)C)NC(=O)[C@H](Cc2ccccc2)NC(=O)[C@@H](Cc2ccccc2)N(C)C(=O)[C@@H](C(C)C)NC(=O)[C@H](CC(C)C)NC1=O | – | 10 | 0 | – | – | – |
| CC(C)C[C@@H]1NC(=O)[C@H](CC(C)C)NC(=O)[C@@H](Cc2ccccc2)NC(=O)[C@@H](CC(C)C)NC(=O)[C@@H](C(C)C)NC(=O)[C@@H](CC(C)C)NC(=O)[C@H](CC(C)C)NC(=O)[C@@H](Cc2ccccc2)NC(=O)[C@@H](CC(C)C)NC(=O)[C@@H](C(C)C)NC1=O | – | 8 | 0 | – | – | – |
| CC(C)C[C@@H]1NC(=O)[C@H](Cc2ccccc2)NC(=O)[C@@H](CC(C)C)NC(=O)[C@@H](C(C)C)NC(=O)[C@@H](CC(C)C)NC(=O)[C@H](CC(C)C)NC(=O)[C@@H](Cc2ccccc2)NC(=O)[C@@H](CC(C)C)NC(=O)[C@@H](C(C)C)NC(=O)[C@H](CC(C)C)NC1=O | – | 15 | 0 | – | – | – |
| CC(C)C[C@@H]1NC(=O)[C@H](Cc2ccccc2)NC(=O)[C@H](CC(C)C)NC(=O)[C@H](C(C)C)NC(=O)[C@@H](CC(C)C)NC(=O)[C@H](CC(C)C)NC(=O)[C@H](Cc2ccccc2)NC(=O)[C@H](CC(C)C)NC(=O)[C@H](C(C)C)NC(=O)[C@@H](CC(C)C)NC1=O | – | 12 | 0 | – | – | – |
| CC(C)C[C@@H]1NC(=O)[C@@H](Cc2ccccc2)NC(=O)[C@@H](CC(C)C)NC(=O)[C@@H](C(C)C)NC(=O)[C@@H](CC(C)C)NC(=O)[C@H](CC(C)C)NC(=O)[C@@H](Cc2ccccc2)NC(=O)[C@@H](CC(C)C)NC(=O)[C@@H](C(C)C)NC(=O)[C@@H](CC(C)C)NC1=O | – | 79 | 40 | – | – | – |
| CC(C)C[C@@H]1NC(=O)[C@H](Cc2ccccc2)NC(=O)[C@@H](CC(C)C)NC(=O)[C@H](C(C)C)NC(=O)[C@@H](CC(C)C)NC(=O)[C@H](CC(C)C)NC(=O)[C@H](Cc2ccccc2)NC(=O)[C@@H](CC(C)C)NC(=O)[C@H](C(C)C)NC(=O)[C@@H](CC(C)C)NC1=O | – | 9 | 0 | – | – | – |
| CC(C)C[C@@H]1NC(=O)[C@H](Cc2ccccc2)NC(=O)[C@@H](Cc2ccccc2)NC(=O)[C@@H](C(C)C)NC(=O)[C@H](CC(C)C)NC(=O)[C@H](CC(C)C)NC(=O)[C@H](Cc2ccccc2)NC(=O)[C@@H](Cc2ccccc2)NC(=O)[C@@H](C(C)C)NC(=O)[C@H](CC(C)C)NC1=O | – | 13 | 16 | – | – | – |
| CC(C)C[C@@H]1NC(=O)[C@H](Cc2ccccc2)NC(=O)[C@H](CC(C)C)NC(=O)[C@@H](C(C)C)NC(=O)[C@@H](CC(C)C)NC(=O)[C@H](CC(C)C)NC(=O)[C@H](Cc2ccccc2)NC(=O)[C@H](CC(C)C)NC(=O)[C@@H](C(C)C)NC(=O)[C@@H](CC(C)C)NC1=O | – | 25 | 0 | – | – | – |
| CC(C)C[C@@H]1NC(=O)[C@H](Cc2ccccc2)NC(=O)[C@@H](CC(C)C)NC(=O)[C@@H](C(C)C)NC(=O)[C@@H](CC(C)C)NC(=O)[C@H](CC(C)C)NC(=O)[C@H](Cc2ccccc2)NC(=O)[C@@H](CC(C)C)NC(=O)[C@@H](C(C)C)NC(=O)[C@@H](CC(C)C)NC1=O | – | 21 | 17 | – | – | – |
| CC(C)C[C@@H]1NC(=O)[C@H](C(C)C)NC(=O)[C@H](CC(C)C)NC(=O)[C@@H](CC(C)C)NC(=O)[C@@H](Cc2ccccc2)NC(=O)[C@H](CC(C)C)NC(=O)[C@H](C(C)C)NC(=O)[C@H](CC(C)C)NC(=O)[C@@H](CC(C)C)NC(=O)[C@@H](Cc2ccccc2)NC1=O | – | 12 | 0 | – | – | – |
| CC(C)C[C@@H]1NC(=O)[C@H](CC(C)C)NC(=O)[C@@H](Cc2ccccc2)NC(=O)[C@@H](CC(C)C)NC(=O)[C@H](C(C)C)NC(=O)[C@H](CC(C)C)NC(=O)[C@H](CC(C)C)NC(=O)[C@@H](Cc2ccccc2)NC(=O)[C@@H](CC(C)C)NC(=O)[C@H](C(C)C)NC1=O | – | 36 | 0 | – | – | – |
| CC(C)C[C@@H]1NC(=O)[C@H](Cc2ccccc2)NC(=O)[C@@H](CC(C)C)NC(=O)[C@@H](C(C)C)NC(=O)[C@H](CC(C)C)NC(=O)[C@H](CC(C)C)NC(=O)[C@H](Cc2ccccc2)NC(=O)[C@@H](CC(C)C)NC(=O)[C@@H](C(C)C)NC(=O)[C@H](CC(C)C)NC1=O | 2 | 99 | 99 | 50000 | 1 | 3 |
| CC(C)C[C@@H]1NC(=O)[C@H](C(C)C)NC(=O)[C@@H](CC(C)C)NC(=O)[C@@H](Cc2ccccc2)NC(=O)[C@H](Cc2ccccc2)NC(=O)[C@H](CC(C)C)NC(=O)[C@H](C(C)C)NC(=O)[C@@H](CC(C)C)NC(=O)[C@@H](Cc2ccccc2)NC(=O)[C@H](Cc2ccccc2)NC1=O | – | 10 | 0 | – | – | – |
| CC(C)C[C@@H]1NC(=O)[C@H](CC(C)C)NC(=O)[C@@H](Cc2ccccc2)NC(=O)[C@H](CC(C)C)NC(=O)[C@H](C(C)C)NC(=O)[C@H](CC(C)C)NC(=O)[C@H](CC(C)C)NC(=O)[C@@H](Cc2ccccc2)NC(=O)[C@H](CC(C)C)NC(=O)[C@H](C(C)C)NC1=O | – | 11 | 0 | – | – | – |
| CC(C)C[C@@H]1NC(=O)[C@H](Cc2ccccc2)NC(=O)[C@@H](CC(C)C)NC(=O)[C@@H](C(C)C)NC(=O)[C@@H](CC(C)C)NC(=O)[C@H](CC(C)C)NC(=O)[C@@H](Cc2ccccc2)NC(=O)[C@@H](CC(C)C)NC(=O)[C@@H](C(C)C)NC(=O)[C@@H](CC(C)C)NC1=O | – | 12 | 0 | – | – | – |
